Reference: ChEMBL document CHEMBL4689842, “EUbOPEN Chemogenomics Library wave 1” (2021)
Values joined by “and” are separate entries in the source; they are usually repeats but may differ in a detail not shown here. Equal values may be shown once.

Test system: U2OS
Assay: Multiplex assay against U2OS
Format: toxicity, cell-based
Settings: human
How it was run: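 Live cells were stained at seeding with Hoechst33342, BioTracker Green Microtubule Cytoskeleton Dye, MitoTracker Red and Annexin V Alexa Fluor 680. Following compound addition, they were imaged on a CQ1 microscope at 37°C and 5% CO2 and gated by CellPathfinder machine learning into Hoechst high-intensity objects or normal cells, with normal cells split into healthy, pyknosed or fragmented nuclei and pyknosed cells into mitotic or apoptotic. Tubulin, mitochondrial-mass and membrane-permeability phenotypes are per cents of healthy-nucleus cells.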

[1] = 12 h, 1 µM, compound concentration 1 uM, replicate 1
[2] = 12 h, 1 µM, compound concentration 1 uM, replicate 2
[3] = 12 h, 10 µM, compound concentration 10 uM, replicate 1
[4] = 12 h, 10 µM, compound concentration 10 uM, replicate 2
[5] = 24 h, 1 µM, compound concentration 1 uM, replicate 1
[6] = 24 h, 1 µM, compound concentration 1 uM, replicate 2
[7] = 24 h, 10 µM, compound concentration 10 uM, replicate 1
[8] = 24 h, 10 µM, compound concentration 10 uM, replicate 2
[9] = 48 h, 1 µM, compound concentration 1 uM, replicate 1
[10] = 48 h, 1 µM, compound concentration 1 uM, replicate 2
[11] = 48 h, 10 µM, compound concentration 10 uM, replicate 1
[12] = 48 h, 10 µM, compound concentration 10 uM, replicate 2

SMILES: CN(C)CC#Cc1ccc(OCCCc2sc(N3CCc4cccc(C(=O)Nc5nc6ccccc6s5)c4C3)nc2C(=O)O)c(F)c1 [A-1155463]
- Population Apoptotic (%) [1]: 63%
- Population Fragmented Nuclei (%) [1]: 13%
- Population Healthy Nuclei (%) [1]: 65%
- Population Hoechst High Intensity Objects (%) [1]: 12%
- Population Membrane Permeable-Phenotype (%) [1]: 14%
- Population Mitochondria Different-Phenotype (%) [1]: 14%
- Population Mitotic Cells (%) [1]: 36%
- Population Normal (%) [1]: 87%
- Population Pyknosed Nuclei (%) [1]: 21%
- Population Tubulin-Different-Phenotype (%) [1]: 11%
- Total Cell Count [1]: 175
- Population Apoptotic (%) [2]: 66%
- Population Fragmented Nuclei (%) [2]: 39%
- Population Healthy Nuclei (%) [2]: 53%
- Population Hoechst High Intensity Objects (%) [2]: 4%
- Population Membrane Permeable-Phenotype (%) [2]: 13%
- Population Mitochondria Different-Phenotype (%) [2]: 31%
- Population Mitotic Cells (%) [2]: 33%
- Population Normal (%) [2]: 95%
- Population Pyknosed Nuclei (%) [2]: 7%
- Population Tubulin-Different-Phenotype (%) [2]: 27%
- Total Cell Count [2]: 86
- Population Apoptotic (%) [3]: 61%
- Population Fragmented Nuclei (%) [3]: 25%
- Population Healthy Nuclei (%) [3]: 55%
- Population Hoechst High Intensity Objects (%) [3]: 6%
- Population Membrane Permeable-Phenotype (%) [3]: 8%
- Population Mitochondria Different-Phenotype (%) [3]: 15%
- Population Mitotic Cells (%) [3]: 38%
- Population Normal (%) [3]: 93%
- Population Pyknosed Nuclei (%) [3]: 19%
- Population Tubulin-Different-Phenotype (%) [3]: 13%
- Total Cell Count [3]: 189
- Population Apoptotic (%) [4]: 86%
- Population Fragmented Nuclei (%) [4]: 33%
- Population Healthy Nuclei (%) [4]: 42%
- Population Hoechst High Intensity Objects (%) [4]: 5%
- Population Membrane Permeable-Phenotype (%) [4]: 24%
- Population Mitochondria Different-Phenotype (%) [4]: 16%
- Population Mitotic Cells (%) [4]: 13%
- Population Normal (%) [4]: 94%
- Population Pyknosed Nuclei (%) [4]: 23%
- Population Tubulin-Different-Phenotype (%) [4]: 25%
- Total Cell Count [4]: 133
- Population Apoptotic (%) [5]: 47%
- Population Fragmented Nuclei (%) [5]: 19%
- Population Healthy Nuclei (%) [5]: 58%
- Population Hoechst High Intensity Objects (%) [5]: 5%
- Population Membrane Permeable-Phenotype (%) [5]: 11%
- Population Mitochondria Different-Phenotype (%) [5]: 15%
- Population Mitotic Cells (%) [5]: 52%
- Population Normal (%) [5]: 94%
- Population Pyknosed Nuclei (%) [5]: 21%
- Population Tubulin-Different-Phenotype (%) [5]: 6%
- Total Cell Count [5]: 222
- Population Apoptotic (%) [6]: 50%
- Population Fragmented Nuclei (%) [6]: 36%
- Population Healthy Nuclei (%) [6]: 54%
- Population Hoechst High Intensity Objects (%) [6]: 7%
- Population Membrane Permeable-Phenotype (%) [6]: 13%
- Population Mitochondria Different-Phenotype (%) [6]: 32%
- Population Mitotic Cells (%) [6]: 50%
- Population Normal (%) [6]: 92%
- Population Pyknosed Nuclei (%) [6]: 9%
- Population Tubulin-Different-Phenotype (%) [6]: 28%
- Total Cell Count [6]: 92
- Population Apoptotic (%) [7]: 58%
- Population Fragmented Nuclei (%) [7]: 20%
- Population Healthy Nuclei (%) [7]: 51%
- Population Hoechst High Intensity Objects (%) [7]: 5%
- Population Membrane Permeable-Phenotype (%) [7]: 13%
- Population Mitochondria Different-Phenotype (%) [7]: 23%
- Population Mitotic Cells (%) [7]: 41%
- Population Normal (%) [7]: 94%
- Population Pyknosed Nuclei (%) [7]: 27%
- Population Tubulin-Different-Phenotype (%) [7]: 12%
- Total Cell Count [7]: 194
- Population Apoptotic (%) [8]: 81%
- Population Fragmented Nuclei (%) [8]: 32%
- Population Healthy Nuclei (%) [8]: 45%
- Population Hoechst High Intensity Objects (%) [8]: 10%
- Population Membrane Permeable-Phenotype (%) [8]: 20%
- Population Mitochondria Different-Phenotype (%) [8]: 14%
- Population Mitotic Cells (%) [8]: 18%
- Population Normal (%) [8]: 89%
- Population Pyknosed Nuclei (%) [8]: 22%
- Population Tubulin-Different-Phenotype (%) [8]: 21%
- Total Cell Count [8]: 135
- Population Apoptotic (%) [9]: 67%
- Population Fragmented Nuclei (%) [9]: 24%
- Population Healthy Nuclei (%) [9]: 46%
- Population Hoechst High Intensity Objects (%) [9]: 10%
- Population Membrane Permeable-Phenotype (%) [9]: 7%
- Population Mitochondria Different-Phenotype (%) [9]: 18%
- Population Mitotic Cells (%) [9]: 32%
- Population Normal (%) [9]: 89%
- Population Pyknosed Nuclei (%) [9]: 29%
- Population Tubulin-Different-Phenotype (%) [9]: 10%
- Total Cell Count [9]: 285
- Population Apoptotic (%) [10]: 77%
- Population Fragmented Nuclei (%) [10]: 28%
- Population Healthy Nuclei (%) [10]: 51%
- Population Hoechst High Intensity Objects (%) [10]: 5%
- Population Membrane Permeable-Phenotype (%) [10]: 19%
- Population Mitochondria Different-Phenotype (%) [10]: 43%
- Population Mitotic Cells (%) [10]: 22%
- Population Normal (%) [10]: 94%
- Population Pyknosed Nuclei (%) [10]: 20%
- Population Tubulin-Different-Phenotype (%) [10]: 36%
- Total Cell Count [10]: 117
- Population Apoptotic (%) [11]: 74%
- Population Fragmented Nuclei (%) [11]: 26%
- Population Healthy Nuclei (%) [11]: 32%
- Population Hoechst High Intensity Objects (%) [11]: 9%
- Population Membrane Permeable-Phenotype (%) [11]: 23%
- Population Mitochondria Different-Phenotype (%) [11]: 38%
- Population Mitotic Cells (%) [11]: 25%
- Population Normal (%) [11]: 90%
- Population Pyknosed Nuclei (%) [11]: 40%
- Population Tubulin-Different-Phenotype (%) [11]: 11%
- Total Cell Count [11]: 246
- Population Apoptotic (%) [12]: 81%
- Population Fragmented Nuclei (%) [12]: 34%
- Population Healthy Nuclei (%) [12]: 35%
- Population Hoechst High Intensity Objects (%) [12]: 8%
- Population Membrane Permeable-Phenotype (%) [12]: 57%
- Population Mitochondria Different-Phenotype (%) [12]: 51%
- Population Mitotic Cells (%) [12]: 18%
- Population Normal (%) [12]: 91%
- Population Pyknosed Nuclei (%) [12]: 29%
- Population Tubulin-Different-Phenotype (%) [12]: 57%
- Total Cell Count [12]: 139

SMILES: NC(=O)Nc1cc(-c2cccc(F)c2)sc1C(=O)N[C@H]1CCCNC1 [AZD-7762]
- Population Apoptotic (%) [1]: 25%
- Population Fragmented Nuclei (%) [1]: 7%
- Population Hoechst High Intensity Objects (%) [1]: 3%
- Population Membrane Permeable-Phenotype (%) [1]: 9%
- Population Mitochondria Different-Phenotype (%) [1]: 17%
- Population Mitotic Cells (%) [1]: 75%
- Population Normal (%) [1]: 96%
- Population Pyknosed Nuclei (%) [1]: 10%
- Total Cell Count [1]: 157
- Population Apoptotic (%) [2]: 0%
- Population Fragmented Nuclei (%) [2]: 8%
- Population Healthy Nuclei (%) [2]: 81%
- Population Hoechst High Intensity Objects (%) [2]: 15%
- Population Membrane Permeable-Phenotype (%) [2]: 13%
- Population Mitochondria Different-Phenotype (%) [2]: 10%
- Population Mitotic Cells (%) [2]: 100%
- Population Normal (%) [2]: 84%
- Population Pyknosed Nuclei (%) [2]: 9%
- Population Tubulin-Different-Phenotype (%) [2]: 26%
- Total Cell Count [2]: 110
- Population Apoptotic (%) [3]: 25% and 43%
- Population Fragmented Nuclei (%) [3]: 28%
- Population Healthy Nuclei (%) [3]: 28% and 20%
- Population Hoechst High Intensity Objects (%) [3]: 3% and 12%
- Population Membrane Permeable-Phenotype (%) [3]: 19% and 8%
- Population Mitochondria Different-Phenotype (%) [3]: 15% and 20%
- Population Mitotic Cells (%) [3]: 74% and 56%
- Population Normal (%) [3]: 96% and 87%
- Population Pyknosed Nuclei (%) [3]: 49% and 50%
- Population Tubulin-Different-Phenotype (%) [3]: 17% and 11%
- Total Cell Count [3]: 189 and 194
- Population Apoptotic (%) [4]: 46% and 22%
- Population Fragmented Nuclei (%) [4]: 22% and 25%
- Population Healthy Nuclei (%) [4]: 25% and 32%
- Population Hoechst High Intensity Objects (%) [4]: 5% and 11%
- Population Membrane Permeable-Phenotype (%) [4]: 21% and 20%
- Population Mitotic Cells (%) [4]: 53% and 77%
- Population Normal (%) [4]: 94% and 88%
- Population Pyknosed Nuclei (%) [4]: 52% and 41%
- Total Cell Count [4]: 79 and 84
- Population Apoptotic (%) [5]: 40%
- Population Fragmented Nuclei (%) [5]: 15%
- Population Healthy Nuclei (%) [5]: 52%
- Population Hoechst High Intensity Objects (%) [5]: 6%
- Population Membrane Permeable-Phenotype (%) [5]: 16%
- Population Mitochondria Different-Phenotype (%) [5]: 21%
- Population Mitotic Cells (%) [5]: 60%
- Population Normal (%) [5]: 93%
- Population Pyknosed Nuclei (%) [5]: 32%
- Population Tubulin-Different-Phenotype (%) [5]: 35%
- Total Cell Count [5]: 150
- Population Apoptotic (%) [6]: 37%
- Population Fragmented Nuclei (%) [6]: 7%
- Population Healthy Nuclei (%) [6]: 51%
- Population Hoechst High Intensity Objects (%) [6]: 18%
- Population Membrane Permeable-Phenotype (%) [6]: 7%
- Population Mitotic Cells (%) [6]: 62%
- Population Normal (%) [6]: 81%
- Population Pyknosed Nuclei (%) [6]: 40%
- Population Tubulin-Different-Phenotype (%) [6]: 34%
- Total Cell Count [6]: 97
- Population Apoptotic (%) [7]: 81% and 85%
- Population Healthy Nuclei (%) [7]: 7%
- Population Hoechst High Intensity Objects (%) [7]: 9% and 10%
- Population Mitochondria Different-Phenotype (%) [7]: 46% and 78%
- Population Mitotic Cells (%) [7]: 18% and 14%
- Population Normal (%) [7]: 90% and 89%
- Population Pyknosed Nuclei (%) [7]: 47% and 70%
- Total Cell Count [7]: 185 and 189
- Population Apoptotic (%) [8]: 92% and 70%
- Population Fragmented Nuclei (%) [8]: 16% and 21%
- Population Healthy Nuclei (%) [8]: 16% and 18%
- Population Hoechst High Intensity Objects (%) [8]: 20% and 11%
- Population Membrane Permeable-Phenotype (%) [8]: 100% and 64%
- Population Mitochondria Different-Phenotype (%) [8]: 80% and 57%
- Population Normal (%) [8]: 80% and 88%
- Population Pyknosed Nuclei (%) [8]: 66% and 59%
- Population Tubulin-Different-Phenotype (%) [8]: 90% and 64%
- Total Cell Count [8]: 75 and 84
- Population Apoptotic (%) [11]: 95%
- Population Fragmented Nuclei (%) [11]: 38%
- Population Healthy Nuclei (%) [11]: 1%
- Population Hoechst High Intensity Objects (%) [11]: 15%
- Population Membrane Permeable-Phenotype (%) [11]: 0%
- Population Mitochondria Different-Phenotype (%) [11]: 33%
- Population Mitotic Cells (%) [11]: 4%
- Population Normal (%) [11]: 84%
- Population Pyknosed Nuclei (%) [11]: 59%
- Population Tubulin-Different-Phenotype (%) [11]: 33%
- Total Cell Count [11]: 188
- Population Apoptotic (%) [12]: 100%
- Population Fragmented Nuclei (%) [12]: 16%
- Population Healthy Nuclei (%) [12]: 44%
- Population Hoechst High Intensity Objects (%) [12]: 21%
- Population Membrane Permeable-Phenotype (%) [12]: 100%
- Population Mitochondria Different-Phenotype (%) [12]: 92%
- Population Mitotic Cells (%) [12]: 0%
- Population Normal (%) [12]: 78%
- Population Pyknosed Nuclei (%) [12]: 38%
- Population Tubulin-Different-Phenotype (%) [12]: 96%
- Total Cell Count [12]: 75
